# Results as given in ChEMBL document CHEMBL1137089, “Identification of putative agouti-related protein(87-132)-melanocortin-4 receptor interactions by homology molecular modeling and validation using chimeric peptide ligands” (J Med Chem, 2004).
# pEC50, pIC50: −log10 of the molar value. *1 amine or outer side, *2 acyl side, *3 side chain or, on linkers, in order; H or OH if unused. Where a SMILES comes first, the peptide text is derived from it. Bridges are numbered along the chain shown (N, C = ends). [ ]: non-standard residue; d: D form. The star is where a group is joined. X4 = O=C(C(=O)[*:2])[C@H](Cc1ccccc1)N[*:1]; X3 = NN[C@@H](Cc1ccc(O)cc1)C(=O)*; Dap = NC[C@H](N)C(=O)O
# Legend:
# [1] = target: Melanocyte-stimulating hormone receptor (Mus musculus, UniProt Q01727); test: Effective concentration against mouse Melanocortin 1 receptor; assay type: functional
# How it was run: (§1)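 HEK-293 cells stably expressing the mouse melanocortin receptor (G418 selection), transiently transfected with CRE/β-galactosidase reporter. EC50 by nonlinear least-squares fit; SEM from at least three independent experiments.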
# Melanocortin receptor 4 [2] = target: T1, Melanocortin receptor 4 (Mus musculus, UniProt P56450); test: Inhibitory concentration towards melanocortin MC4 receptor by displacing radioligand [125I]-hAGRP(87-132)
# Melanocortin receptor 3 = Melanocortin receptor 3 (Mus musculus, UniProt P33033); test: Effective concentration against mouse Melanocortin 3 receptor; assay type: functional; details: for Kb: read-out: pA2 (converted); how it was run: as §1
# Melanocortin receptor 4 [3] = target: T1, Melanocortin receptor 4; test: Inhibitory concentration towards melanocortin MC4 receptor by displacing radioligand [125I]NDP-MSH
# How it was run: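 Whole HEK-293 cells stably expressing the mouse MC4 receptor, plated at 0.3 × 10⁶ cells/well the day before. Cells washed, lysed in NaOH/Triton X-100, and counted by γ-counter. IC50 by nonlinear least-squares fit; duplicate wells, at least two independent experiments, mean ± SD.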
# Melanocortin receptor 4 [4] = target: T1, Melanocortin receptor 4; test: Effective concentration against mouse melanocortin MC4 receptor; assay type: functional; how it was run: as §1
# Melanocortin receptor 5 = Melanocortin receptor 5 (Mus musculus, UniProt P41149); test: Effective concentration against mouse Melanocortin 5 receptor; assay type: functional; how it was run: as §1
# Sequence of Melanocortin receptor 5 (P41149 whole entry): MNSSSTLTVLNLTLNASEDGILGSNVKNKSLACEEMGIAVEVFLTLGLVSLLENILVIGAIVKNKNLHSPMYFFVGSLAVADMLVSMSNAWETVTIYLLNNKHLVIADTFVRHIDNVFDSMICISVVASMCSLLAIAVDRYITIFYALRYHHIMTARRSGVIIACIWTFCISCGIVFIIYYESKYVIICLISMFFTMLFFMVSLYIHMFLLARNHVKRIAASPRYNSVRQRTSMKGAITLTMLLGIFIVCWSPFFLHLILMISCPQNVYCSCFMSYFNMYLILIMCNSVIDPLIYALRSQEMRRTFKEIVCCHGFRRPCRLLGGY
# T1 sequence (P56450 whole entry): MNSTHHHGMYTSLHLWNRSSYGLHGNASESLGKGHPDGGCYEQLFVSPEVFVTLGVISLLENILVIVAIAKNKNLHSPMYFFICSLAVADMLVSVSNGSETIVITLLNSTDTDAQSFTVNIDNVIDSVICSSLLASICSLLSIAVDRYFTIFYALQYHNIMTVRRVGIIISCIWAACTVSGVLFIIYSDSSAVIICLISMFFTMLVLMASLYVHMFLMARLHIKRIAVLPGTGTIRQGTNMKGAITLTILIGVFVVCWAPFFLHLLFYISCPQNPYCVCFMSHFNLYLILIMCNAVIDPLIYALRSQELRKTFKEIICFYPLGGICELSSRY
# Sequence of Melanocortin receptor 3 (P33033 whole entry): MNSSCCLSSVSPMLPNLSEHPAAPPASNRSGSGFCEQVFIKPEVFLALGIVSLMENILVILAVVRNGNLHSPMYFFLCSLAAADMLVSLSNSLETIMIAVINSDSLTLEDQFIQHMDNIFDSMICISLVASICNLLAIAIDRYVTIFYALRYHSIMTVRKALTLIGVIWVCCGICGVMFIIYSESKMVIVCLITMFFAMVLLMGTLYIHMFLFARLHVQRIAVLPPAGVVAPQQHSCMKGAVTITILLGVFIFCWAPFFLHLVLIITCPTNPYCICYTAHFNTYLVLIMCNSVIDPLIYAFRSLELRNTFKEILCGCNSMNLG
# Sequence of Melanocyte-stimulating hormone receptor (Q01727 whole entry): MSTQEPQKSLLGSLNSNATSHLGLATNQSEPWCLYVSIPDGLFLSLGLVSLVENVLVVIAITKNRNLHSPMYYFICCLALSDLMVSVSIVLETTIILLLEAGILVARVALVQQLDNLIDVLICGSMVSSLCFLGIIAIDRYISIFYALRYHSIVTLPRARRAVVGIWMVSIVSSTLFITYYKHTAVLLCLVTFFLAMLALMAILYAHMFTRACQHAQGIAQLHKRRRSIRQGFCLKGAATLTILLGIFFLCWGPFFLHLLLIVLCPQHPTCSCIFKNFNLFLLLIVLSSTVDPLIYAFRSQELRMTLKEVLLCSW
SMILES,pEC50 [1],pIC50 (Melanocortin receptor 4 [2]),pIC50 (Melanocortin receptor 4 [3]),pEC50 (Melanocortin receptor 4 [4]),pEC50 (Melanocortin receptor 5),Kb (Melanocortin receptor 3),pEC50 (Melanocortin receptor 3)
CNC(=O)C[C@@H]1NC(=O)[C@H](C)NC(=O)[C@H](C)NC(=O)[C@H](C)NC(=O)[C@@H](NC(=O)[C@H](Cc2ccc(O)cc2)NN)CC(=O)NC[C@@H](C(=O)N[C@@H](Cc2ccc(O)cc2)C(N)=O)NC(=O)C(=O)[C@H](Cc2ccccc2)NC(=O)[C@H](C)NC1=O (X3-DAAAD(NHMe)A[X4][Dap]Y-NH2; lactam 1-8),–,–,–,–,–,–,< 4.00
C[C@@H]1NC(=O)[C@H](CC(N)=O)NC(=O)[C@H](Cc2c[nH]c3ccccc23)NC(=O)[C@H](CCCNC(=N)N)NC(=O)[C@@H](Cc2ccccc2)NC(=O)[C@@H](NC(=O)[C@@H](N)Cc2ccc(O)cc2)CC(=O)NC[C@@H](C(=O)N[C@@H](Cc2ccc(O)cc2)C(N)=O)NC(=O)[C@H](Cc2ccccc2)NC1=O (H-YD[dF]RWNAF[Dap]Y-NH2; lactam 2-9),–,5.51,5.17,–,–,–,–
C[C@@H]1NC(=O)[C@H](CC(N)=O)NC(=O)[C@H](Cc2ccccc2)NC(=O)[C@H](Cc2ccccc2)NC(=O)[C@H](CCCNC(=N)N)NC(=O)[C@@H](NC(=O)[C@@H](N)Cc2ccc(O)cc2)CC(=O)NC[C@@H](C(=O)N[C@@H](Cc2ccc(O)cc2)C(N)=O)NC(=O)[C@H](Cc2ccccc2)NC1=O,–,5.49,5.32,–,–,–,–
C[C@@H]1NC(=O)[C@H](CC(N)=O)NC(=O)[C@H](Cc2c[nH]c3ccccc23)NC(=O)[C@H](CCCNC(=N)N)NC(=O)[C@H](Cc2ccccc2)NC(=O)[C@@H](NC(=O)[C@@H](N)Cc2ccc(O)cc2)CC(=O)NC[C@@H](C(=O)N[C@@H](Cc2ccc(O)cc2)C(N)=O)NC(=O)[C@H](Cc2ccccc2)NC1=O (H-YDFRWNAF[Dap]Y-NH2; lactam 2-9),4.71,5.39,5.04,4.87,5.41,–,–
C[C@@H]1NC(=O)[C@H](CC(N)=O)NC(=O)[C@H](Cc2ccccc2)NC(=O)[C@H](Cc2ccccc2)NC(=O)[C@H](CCCNC(=N)N)NC(=O)[C@H](Cc2c[nH]cn2)NC(=O)[C@@H](NC(=O)[C@@H](N)Cc2ccc(O)cc2)CC(=O)NC[C@@H](C(=O)N[C@@H](Cc2ccc(O)cc2)C(N)=O)NC(=O)[C@H](Cc2ccccc2)NC1=O (H-YDHRFFNAF[Dap]Y-NH2; lactam 2-10),4.88,–,–,< 4.00,< 4.00,–,–
C[C@@H]1NC(=O)[C@@H](CC(N)=O)NC(=O)[C@H](Cc2ccccc2)NC(=O)[C@@H](Cc2ccccc2)NC(=O)[C@H](CCCN=C(N)N)NC(=O)[C@@H](NC(=O)[C@@H](N)Cc2ccc(O)cc2)CC(=O)NC[C@@H](C(=O)N[C@@H](Cc2ccc(O)cc2)C(=O)O)NC(=O)[C@@H](Cc2ccccc2)NC1=O,–,–,–,–,–,2 µM,–

# Now from value to compound, other results behind:
pEC50 [1],pIC50 (Melanocortin receptor 4 [2]),pIC50 (Melanocortin receptor 4 [3]),pEC50 (Melanocortin receptor 4 [4]),pEC50 (Melanocortin receptor 5),SMILES,Kb (Melanocortin receptor 3),pEC50 (Melanocortin receptor 3)
< 4.00,8.26,–,–,–,CSCC[C@@H]1NC(=O)[C@H](C)NC(=O)[C@H]([C@@H](C)O)NC(=O)CNC(=O)[C@H](CC(C)C)NC(=O)[C@H](CCCCN)NC(=O)[C@H](CCCN=C(N)N)NC(=O)[C@@H]2CSSSSC[C@@H]3NC(=O)[C@@H]4CCCN4C(=O)[C@H](C(C)C)NC(=O)[C@H](CCC(N)=O)NC(=O)[C@H](CCC(N)=O)NC(=O)CNC(=O)[C@H](CC(C)C)NC(=O)[C@@H]4CSSSSC[C@H](NC(=O)[C@H]([C@@H](C)O)NC(=O)[C@H](C)NC(=O)[C@H](CSSSSC[C@@H](C(=O)N[C@@H](CO)C(=O)N[C@@H](CCCN=C(N)N)C(=O)N[C@H](C(=O)O)[C@@H](C)O)NC(=O)[C@@H]5CCCN5C(=O)[C@H](CC(N)=O)NC1=O)NC(=O)[C@@H]1CCCN1C(=O)[C@H](CC(=O)O)NC(=O)[C@H](CSSSSC[C@H](N)C(=O)N[C@@H](C(C)C)C(=O)N[C@@H](CCCN=C(N)N)C(=O)N[C@@H](CC(C)C)C(=O)N[C@@H](Cc1c[nH]cn1)C(=O)N[C@@H](CCC(=O)O)C(=O)N[C@@H](CO)C(=O)N4)NC3=O)C(=O)N[C@@H](Cc1ccc(O)cc1)C(=O)N[C@H]1CSSSSC[C@H](NC(=O)[C@H](Cc3ccccc3)NC(=O)[C@H](C)NC(=O)[C@H](CC(N)=O)NC(=O)[C@H](Cc3ccccc3)NC(=O)[C@H](Cc3ccccc3)NC(=O)[C@H](CCCN=C(N)N)NC1=O)C(=O)N[C@@H](Cc1ccc(O)cc1)C(=O)N2,0.00126 µM,–
5.21,< 5.00,–,4.80,5.65,C[C@@H]1NC(=O)[C@H](CC(N)=O)NC(=O)[C@@H](Cc2ccccc2)NC(=O)[C@H](CCCNC(=N)N)NC(=O)[C@H](Cc2c[nH]c3ccccc23)NC(=O)[C@@H](NC(=O)[C@@H](N)Cc2ccc(O)cc2)CC(=O)NC[C@@H](C(=O)N[C@@H](Cc2ccc(O)cc2)C(N)=O)NC(=O)[C@H](Cc2ccccc2)NC1=O (H-YDWR[dF]NAF[Dap]Y-NH2; lactam 2-9),–,–
–,5.14,4.99,–,–,C[C@@H]1NC(=O)[C@H](CC(N)=O)NC(=O)[C@H](Cc2ccccc2)NC(=O)[C@H](CCCNC(=N)N)NC(=O)[C@H](Cc2c[nH]c3ccccc23)NC(=O)[C@@H](NC(=O)[C@@H](N)Cc2ccc(O)cc2)CC(=O)NC[C@@H](C(=O)N[C@@H](Cc2ccc(O)cc2)C(N)=O)NC(=O)[C@H](Cc2ccccc2)NC1=O (H-YDWRFNAF[Dap]Y-NH2; lactam 2-9),–,–
